Test [1] deals with CCRF-CEM. The experiment in a line: Ability to inhibit the cytopathic effect induced by HIV-1 infection in CEM T-lymphoblastoid tumor cell line. Particulars: Homo sapiens; call rule not given here. Type of test: functional, cell-based. The gist of the method: (§1)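 CEM 4 cells in RPMI 1640 with 10% heat-inactivated FCS, penicillin, streptomycin, glutamine and polybrene (2 µg/mL), 37 °C, 5% CO2. Compound dilutions or PBS preincubated with cells for 1 h, then infected with HIV-1 IIIB/LAI (100-200 CCID50) and cultured ≥5 days. Mock-infected parallel cultures for cytotoxicity. Absorbance read at 540 nm; IC50 for 50% protection against cytopathogenicity, mean of ≥2 experiments.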

The subject of test [2] is MT4. In words: Ability to inhibit the cytopathic effect induced by HIV-1 infection in MT-4 cells. The format is functional, cell-based. The conditions noted are these: Homo sapiens. The essentials:
(§2)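 MT-4 cells infected with HIV-1 strain IIIB/LAI. Protection from virus-induced cytopathogenicity measured by the MTT method. IC50 is the concentration giving 50% protection, mean of at least two experiments.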

For test [3], the system named is CCRF-CEM. In words: Ability to inhibit the cytopathic effect induced by HIV-1 infection in CEM T-lymphoblastoid tumor cell line; NA=not active. Type of test: functional, cell-based, Homo sapiens. The gist of the method: as §1
On the technique in general: Protection from cytopathic effect is a common read-out in antiviral testing.

The subject of test [4] is MT4. In words: Ability to inhibit the cytopathic effect induced by HIV-1 infection in MT-4 cells; NA=not active. The format is functional, cell-based, Homo sapiens. The essentials: as §2

By IC50 is commonly meant the point on the concentration scale where inhibition reaches its midpoint. A high value points to weaker potency in that assay. On to `C=C(CSCCN(CC)CC)[C@@H]1CC[C@]2(C(=O)NCCCCCCCCCCC(=O)O)CC[C@]3(C)[C@H](CCC4[C@@]5(C)CC[C@H](O)C(C)(C)[C@@H]5CC[C@]43C)[C@@H]12` (stereo partly specified), for which the values for the IC50 with CCRF-CEM [1] and with MT4 [2] were 1 µM and 0.63 µM, respectively.
`C=C(CSCC(=O)O)[C@@H]1CC[C@]2(C(=O)NCCCCCCCCCCC(=O)O)CC[C@]3(C)[C@H](CCC4[C@@]5(C)CC[C@H](O)C(C)(C)[C@@H]5CC[C@]43C)[C@@H]12` (stereo partly specified): the IC50 entry in the test with CCRF-CEM [3] was “Not Active”; with MT4 [2] it was 1.61 µM.
As to `C=C(C)[C@@H]1CC[C@]2(C(=O)N(C)CCCCCCCCCCC(=O)O)CC[C@]3(C)[C@H](CCC4[C@@]5(C)CC[C@H](O)C(C)(C)[C@@H]5CC[C@]43C)[C@@H]12` (stereo partly specified), the IC50 result in the test with CCRF-CEM [3] and in the test with MT4 [4] was “Not Active” in each case.
`C=C(C)[C@@H]1CC[C@]2(CNCCCCCCCCCCC(=O)O)CC[C@]3(C)[C@H](CCC4[C@@]5(C)CC[C@H](O)C(C)(C)[C@@H]5CC[C@]43C)[C@@H]12` (stereo partly specified): the IC50 entry with CCRF-CEM [3] is recorded as “Not Active”.
For the compound `C=C(C)[C@@H]1CC[C@]2(C(=O)OCCCCCCCCCCC(=O)O)CC[C@]3(C)[C@H](CCC4[C@@]5(C)CC[C@H](O)C(C)(C)[C@@H]5CC[C@]43C)[C@@H]12` (stereo partly specified), the IC50 entry in the test on CCRF-CEM [3] and in the test with MT4 [4] was “Not Active” throughout.
In the case of `C=C(C)[C@@H]1CC[C@]2(NC(=O)NCCCCCCCCCC(=O)O)CC[C@]3(C)[C@H](CCC4[C@@]5(C)CC[C@H](O)C(C)(C)[C@@H]5CC[C@]43C)[C@@H]12` (stereo partly specified), the IC50 result with CCRF-CEM [3] and with MT4 [4] was “Not Active” throughout.
On to `CC1(C)C(O)CC[C@@]2(C)C1CC[C@]1(C)C2CCC2C3[C@H](C(=O)O)CC[C@]3(C(=O)NCCCCCCCCCCC(=O)O)CC[C@]21C` (stereo partly specified), for which the IC50 came to 50 µM in the test with CCRF-CEM [1] and 9 µM in the test on MT4 [2].
The corresponding values for `C=C(CNC(C)=O)[C@@H]1CC[C@]2(C(=O)NCCCCCCCCCCC(=O)O)CC[C@]3(C)[C@H](CCC4[C@@]5(C)CC[C@H](O)C(C)(C)[C@@H]5CC[C@]43C)[C@@H]12` (stereo partly specified) are 1.25 µM and 0.26 µM.
Regarding `CC(=O)[C@@H]1CC[C@]2(C(=O)NCCCCCCCCCCC(=O)O)CC[C@]3(C)C(CCC4[C@@]5(C)CCC(O)C(C)(C)C5CC[C@]43C)C12` (stereo partly specified), in the test with CCRF-CEM [1], the IC50 stood at 12 µM. In other words, the double-digit micromolar range.
Turning to `C=C(C)[C@@H]1CC[C@]2(NC(=O)CCCCCCCCCCC(=O)O)CC[C@]3(C)[C@H](CCC4[C@@]5(C)CC[C@H](O)C(C)(C)[C@@H]5CC[C@]43C)[C@@H]12` (stereo partly specified), the IC50 result in the test with CCRF-CEM [3] and in the test with MT4 [4] was “Not Active” each time.
As to `C=C(C)[C@@H]1CC[C@]2(C(=O)NCCCCCCCCCCC(=O)O)CC[C@]3(C)[C@H](CCC4[C@@]5(C)CC[C@H](OC)C(C)(C)[C@@H]5CC[C@]43C)[C@@H]12` (stereo partly specified), the IC50 entry in the test with CCRF-CEM [3] and in the test on MT4 [4] was “Not Active” throughout.
Turning to `C=C(CNCC(=O)O)[C@@H]1CC[C@]2(C(=O)NCCCCCCCCCCC(=O)O)CC[C@]3(C)[C@H](CCC4[C@@]5(C)CC[C@H](O)C(C)(C)[C@@H]5CC[C@]43C)[C@@H]12` (stereo partly specified), in the test with CCRF-CEM [3], the IC50 entry is recorded as “Not Active”.
For `C=C(CN1CCCC1)[C@@H]1CC[C@]2(C(=O)NCCCCCCCCCCC(=O)O)CC[C@]3(C)[C@H](CCC4[C@@]5(C)CC[C@H](O)C(C)(C)[C@@H]5CC[C@]43C)[C@@H]12` (stereo partly specified), the results for the IC50 with CCRF-CEM [1] and in the test with MT4 [2] were 1 µM and 0.42 µM, respectively.
The corresponding values for `C=C(CNCCO)[C@@H]1CC[C@]2(C(=O)NCCCCCCCCCCC(=O)O)CC[C@]3(C)[C@H](CCC4[C@@]5(C)CC[C@H](O)C(C)(C)[C@@H]5CC[C@]43C)[C@@H]12` (stereo partly specified) are 5.75 µM and 2 µM.
The corresponding values for `C=C(C)[C@@H]1CC[C@]2(C(=O)NCCCCCCCCCCC(=O)O)CC[C@]3(C)[C@H](CCC4[C@@]5(C)CC[C@@H](O)C(C)(C)[C@@H]5CC[C@]43C)[C@@H]12` (stereo partly specified) are 3 µM and 2.52 µM.
Take `C=C(C)[C@@H]1CC[C@]2(C(=O)NCCCCCCCCCCC(=O)O)CC[C@]3(C)C(CCC4[C@@]5(C)CC(O)C(O)C(C)(C)C5CC[C@]43C)C12` (stereo partly specified): the IC50 entry in the test on CCRF-CEM [3] is recorded as “Not Active”.
`C=C(C)[C@@H]1CC[C@]2(C(=O)NCCCCCCCCCCC(=O)O)CC[C@]3(C)C(CC[C@@H]4[C@@]5(C)CC=CC(C)(C)C5CC[C@]43C)C12` (stereo partly specified): the IC50 in the test on CCRF-CEM [1] stood at 1.8 µM; in the test on MT4 [2], 2.6 µM.
Regarding `CC(C)[C@@H]1CC[C@]2(C(=O)NCCCCCCCCCCC(=O)O)CC[C@]3(C)C(CC[C@@H]4[C@@]5(C)CCC(O)C(C)(C)C5CC[C@]43C)C12` (stereo partly specified), the IC50 in the test with CCRF-CEM [1] came to 1.5 µM; in the test on MT4 [2], 0.58 µM.
In the test with CCRF-CEM [1], `C=C(C)[C@@H]1CC[C@]2(C(=O)NCCCCCCCCCCC(=O)O)CC[C@]3(C)C(CC[C@@H]4[C@@]5(C)C=C(O)C(=O)C(C)(C)C5CC[C@]43C)C12` (stereo partly specified) returned an IC50 of 3 µM.
With `C=C(C)[C@@H]1CC[C@]2(C(=O)NCCCCCCCCCCC(=O)O)CC[C@]3(C)[C@H](CCC4[C@@]5(C)CCCC(C)(C)[C@@H]5CC[C@]43C)[C@@H]12` (stereo partly specified), in the test on CCRF-CEM [3], the IC50 entry was “Not Active”.
The same measure, in the same setting: under `C=C(C)[C@@H]1CC[C@]2(C(=O)NCCCCCCCCCCC(=O)O)CC[C@]3(C)[C@H](CCC4[C@@]5(C)CC[C@H](N)C(C)(C)[C@@H]5CC[C@]43C)[C@@H]12` (stereo partly specified) stands “Not Active”.
As to `C=C(C)[C@@H]1CC[C@]2(C(=O)NCCCCCCCCCCC(=O)O)CC[C@]3(C)[C@H](CCC4[C@@]5(C)CC[C@H](O)C(C)(C)[C@@H]5CC[C@]43C)[C@@H]12` (stereo partly specified), the IC50 is 0.23 µM in the test on CCRF-CEM [1] and 0.44 µM in the test on MT4 [2].
`C=C(CSCCO)[C@@H]1CC[C@]2(C(=O)NCCCCCCCCCCC(=O)O)CC[C@]3(C)[C@H](CCC4[C@@]5(C)CC[C@H](O)C(C)(C)[C@@H]5CC[C@]43C)[C@@H]12` (stereo partly specified): the IC50 amounted to 0.29 µM in the test with CCRF-CEM [1] and 0.27 µM in the test on MT4 [2].
Turning to `C=C(CN)[C@@H]1CC[C@]2(C(=O)NCCCCCCCCCCC(=O)O)CC[C@]3(C)[C@H](CCC4[C@@]5(C)CC[C@H](O)C(C)(C)[C@@H]5CC[C@]43C)[C@@H]12` (stereo partly specified), the IC50 entry in the test on CCRF-CEM [3] was “Not Active”.
As to `C=C(CO)[C@@H]1CC[C@]2(C(=O)NCCCCCCCCCCC(=O)O)CC[C@]3(C)[C@H](CCC4[C@@]5(C)CC[C@H](O)C(C)(C)[C@@H]5CC[C@]43C)[C@@H]12` (stereo partly specified), the IC50 in the test on CCRF-CEM [1] turned out to be 0.2 µM; in the test on MT4 [2] it was 0.38 µM.
Regarding `C=C(CSc1ccc(F)cc1)[C@@H]1CC[C@]2(C(=O)NCCCCCCCCCCC(=O)O)CC[C@]3(C)[C@H](CCC4[C@@]5(C)CC[C@H](O)C(C)(C)[C@@H]5CC[C@]43C)[C@@H]12` (stereo partly specified), the IC50 worked out at 2 µM in the test with CCRF-CEM [1] and 1.37 µM in the test with MT4 [2].
Regarding `C=C(C)[C@@H]1CC[C@]2(C(=O)NCCCCCCCCCCC(=O)O)CC[C@]3(C)[C@H](CCC4[C@@]5(C)CCC(=O)C(C)(C)[C@@H]5CC[C@]43C)[C@@H]12` (stereo partly specified), the IC50 in the test on CCRF-CEM [1] came out at 1.2 µM; with MT4 [2] it was 0.33 µM.

For the origin of these results see ChEMBL document CHEMBL1129507, “Betulinic acid derivatives: a new class of human immunodeficiency virus type 1 specific inhibitors with a new mode of action” (J Med Chem, 1996).
